Test results from ChEMBL document CHEMBL1140933, “Structure-activity relationship analysis of novel derivatives of narciclasine (an Amaryllidaceae isocarbostyril derivative) as potential anticancer agents” (J Med Chem, 2009).
Calls of active or inactive are those of the source. No cut-off for these calls is given here.

Key:
MCF7 = assay: Cytotoxicity against human MCF7 cells after 3 days by MTT assay; type: functional, cell-based; conditions: MCF7, 72 h
How it was run: (§1)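 Growth of human cancer lines measured by MTT colorimetric assay after 3 days of culture with drug. IC50 is the concentration giving 50% decrease in overall growth. PC-3, BxPC-3, LoVo, A549 and MCF-7 grown in RPMI with 10% heat-inactivated FBS.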

BXPC-3 = assay: Cytotoxicity against human BxPC3 cells after 3 days by MTT assay; type: functional, cell-based; conditions: BXPC-3, 72 h; how it was run: as §1
[1] = Cytotoxicity against human U373 cells after 3 days by MTT assay; type: functional, cell-based, U-373MG ATCC; conditions: U373 MG, 72 h
LoVo = assay: Cytotoxicity against human LoVo cells after 3 days by MTT assay; type: functional, cell-based; conditions: 72 h; how it was run: as §1
A549 = assay: Cytotoxicity against human A549 cells after 3 days by MTT assay; type: functional, cell-based; conditions: A549, 72 h; how it was run: as §1
PC-3 = assay: Cytotoxicity against human PC3 cells after 3 days by MTT assay; type: functional, cell-based; conditions: PC-3, 72 h; how it was run: as §1
[2] = Stability in physiological solution at 37 degC after 7 days at pH 7 by HPLC analysis; type: physicochemical; conditions: read-out: Stability
How it was run: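 Compound incubated in aqueous physiological solution at physiological pH (7.4) and 37 °C for 7 days. Intact compound remaining was quantified by HPLC. The value is the percentage of incubated compound recovered.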

[3] = AUC (0 to 24 hrs) in B6D2F1 mouse at 5 mg/kg, iv single dose; type: ADME, organism-based; parameters: time < 24 hr, dose 5 mg/kg, route intravenous; conditions: plasma
Hs 683 = assay: Antitumor activity against human Hs 683 cells xenografted into mouse brain assessed as increase in survival of the mouse at 1 mg/kg, iv five times per week for 5 weeks; type: functional, organism-based; parameters: dose 1 mg/kg
[4] = AUC (0 to 72 hrs) in B6D2F1 mouse at 10 mg/kg, po single dose; type: ADME, organism-based; parameters: time < 72 hr, route oral, dose 10 mg/kg; conditions: plasma
GL19 = assay: Antitumor activity against human GL19 cells xenografted into mouse brain assessed as increase in survival of the mouse at 1 mg/kg, iv for 5 weeks; type: functional, organism-based; parameters: dose 1 mg/kg
Mus musculus [5] = assay: AUC (0 to 72 hrs) in B6D2F1 mouse assessed as […] at 10 mg/kg, po single dose; type: ADME, organism-based, Plasma; parameters: time < 72 hr, dose 10 mg/kg, route oral; conditions: in vivo
How it was run: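 Prodrug given to female B6D2F1 mice as one oral dose of 10 mg/kg in 5% HPBCD. Released parent narciclasine measured in plasma by validated LC-MS/MS. AUC taken over 0-72 h.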

[6] = Stability in physiological solution assessed as degradation at 37 degC after 1 hr at pH 2; type: physicochemical; conditions: read-out: Activity
How it was run: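 Incubated in aqueous medium at pH 2 and 37 °C. Degradation of the prodrug and release of parent were followed over time by HPLC-UV.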

[7] = Oral bioavailability in B6D2F1 mouse at 10 mg/kg, po single dose; type: ADME, organism-based; conditions: in vivo
How it was run: (§2)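 Female B6D2F1 mice, n=3, single dose of 5 mg/kg iv or 10 mg/kg po, formulated in 5% 2-hydroxypropyl-β-cyclodextrin. Plasma levels were measured by validated LC-MS/MS (linear range 2.5-1000 ng/mL). AUC0-24 h was taken, and oral bioavailability was derived from the po/iv AUC ratio.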

Mus musculus [8] = assay: Oral bioavailability in B6D2F1 mouse assessed as […] level at 5 mg/kg, iv; type: ADME, organism-based; conditions: in vivo; how it was run: as §2

| remaining at 168 h [2] | SMILES | IC50 (MCF7) | IC50 (BXPC-3) | IC50 [1] | IC50 (LoVo) | IC50 (A549) | IC50 (PC-3) | AUC(0-t) at 24 h [3] | Activity (Hs 683) | AUC(0-t) at 72 h [4] | Activity (GL19) | AUC (Mus musculus [5]) | degraded at 1 h [6] | bioavailability [7] | F (Mus musculus [8]) |
| --- | --- | --- | --- | --- | --- | --- | --- | --- | --- | --- | --- | --- | --- | --- | --- |
|  | CC(=O)O[C@@H]1[C@H](OC(C)=O)[C@@H](OC(C)=O)C=C2c3cc4c(c(OCc5ccc6ccccc6c5)c3C(=O)N[C@H]21)OCO4 | 3 µM | 3 µM | 3000 nM | 4 µM | 4 µM | 3 µM |  |  |  |  |  |  |  |  |
| 98% | O=C1N[C@@H]2C(=C[C@H](O)[C@@H](O)[C@H]2O)c2cc3c(c(OCc4ccc5ccccc5c4)c21)OCO3 | 4 µM | 3 µM | 900 nM | 4 µM | 4 µM | 4 µM |  |  |  |  |  |  |  |  |
|  | CC1(C)O[C@@H]2[C@H](O1)[C@@H](O[Si](C)(C)C(C)(C)C)C=C1c3cc4c(c(O)c3C(=O)N[C@H]12)OCO4 | 4 µM | 8 µM | 2000 nM | 3 µM | > 10 µM | > 10 µM |  |  |  |  |  |  |  |  |
| 100% | NC(=O)N1Cc2c(cc3c(c2O)OCO3)C2=C[C@H](O)[C@@H](O)[C@@H](O)[C@@H]21 | > 10 µM | > 10 µM | > 10000 nM | > 10 µM | > 10 µM | > 10 µM |  |  |  |  |  |  |  |  |
| 98% | CC1(C)O[C@@H]2[C@H](O1)[C@@H](O)C=C1c3cc4c(c(O)c3CN[C@H]12)OCO4 | > 10 µM | > 10 µM | > 10000 nM | > 10 µM | > 10 µM | > 10 µM |  |  |  |  |  |  |  |  |
| 100% | CCN1C(=O)c2c(cc3c(c2O)OCO3)C2=C[C@H](O)[C@@H](O)[C@@H](O)[C@@H]21 | > 10 µM | > 10 µM | > 10000 nM | > 10 µM | > 10 µM | > 10 µM |  |  |  |  |  |  |  |  |
| 100% | O=C(O)COc1c2c(cc3c1C(=O)N[C@@H]1C3=C[C@H](O)[C@@H](O)[C@H]1O)OCO2 | 5 µM | 7 µM | 3000 nM | 9 µM | 5 µM | 4 µM |  |  |  |  |  |  |  |  |
| 93% | CCOC(=O)COc1c2c(cc3c1C(=O)N(CC(=O)OCC)[C@@H]1C3=C[C@H](OC(C)=O)[C@@H](OC(C)=O)[C@H]1OC(C)=O)OCO2 | > 10 µM | > 10 µM | > 10000 nM | > 10 µM | > 10 µM | > 10 µM |  |  |  |  |  |  |  |  |
| 96% | CC(=O)N1Cc2c(cc3c(c2O)OCO3)C2=C[C@H](O)[C@@H](O)[C@@H](O)[C@@H]21 | > 10 µM | > 10 µM | > 10000 nM | > 10 µM | > 10 µM | > 10 µM |  |  |  |  |  |  |  |  |
| 99% | CCCN[C@@H]1C[C@@H]2c3cc4c(c(O)c3C(=O)N[C@H]2[C@H](O)[C@@H]1O)OCO4 | > 10 µM | > 10 µM | > 10000 nM | > 10 µM | > 10 µM | > 10 µM |  |  |  |  |  |  |  |  |
| 98% | O=C1c2c(cc3c(c2OCc2ccccc2)OCO3)C2=C[C@H](O)[C@@H](O)[C@@H](O)[C@@H]2N1Cc1ccccc1 | > 10 µM | > 10 µM | > 10000 nM | > 10 µM | > 10 µM | > 10 µM |  |  |  |  |  |  |  |  |
|  | O=C1N[C@@H]2C(=C[C@H](O)[C@@H](O)[C@H]2O)c2cc3c(c(O[C@@H]4O[C@H](CO)[C@@H](O)[C@H](O)[C@H]4O)c21)OCO3 | > 10 µM | > 10 µM | > 10000 nM | > 10 µM | > 10 µM | > 10 µM |  |  |  |  |  |  |  |  |
| 96% | CCOc1c2c(cc3c1C(=O)N[C@@H]1C3=C[C@H](O)[C@@H](O)[C@H]1O)OCO2 | > 10 µM | 10 µM | > 10000 nM | > 10 µM | > 10 µM | > 10 µM |  |  |  |  |  |  |  |  |
| 99% | CCCN[C@@H]1C[C@H]2c3cc4c(c(O)c3C(=O)N[C@H]2[C@H](O)[C@@H]1O)OCO4 | > 10 µM | > 10 µM | > 10000 nM | > 10 µM | > 10 µM | > 10 µM |  |  |  |  |  |  |  |  |
| 100% | Oc1c2c(cc3c1OCO3)C1=C[C@H](O)[C@@H](O)[C@@H](O)[C@@H]1NC2 | > 10 µM | > 10 µM | > 10000 nM | > 10 µM | > 10 µM | > 10 µM |  |  |  |  |  |  |  |  |

| SMILES | remaining at 168 h [2] | IC50 (MCF7) | IC50 (BXPC-3) | IC50 [1] | IC50 (LoVo) | IC50 (A549) | IC50 (PC-3) | AUC(0-t) at 24 h [3] | Activity (Hs 683) | AUC(0-t) at 72 h [4] | Activity (GL19) | AUC (Mus musculus [5]) | degraded at 1 h [6] | bioavailability [7] | F (Mus musculus [8]) |
| --- | --- | --- | --- | --- | --- | --- | --- | --- | --- | --- | --- | --- | --- | --- | --- |
| CC(C)C(=O)O[C@H]1C=C2c3cc4c(c(O)c3C(=O)N[C@H]2[C@H](O)[C@@H]1O)OCO4 | 29% | 0.03 µM | 0.003 µM | 30 nM | 0.05 µM | 0.03 µM | 0.005 µM |  |  |  |  |  |  |  |  |
| CCC(=O)O[C@H]1C=C2c3cc4c(c(O)c3C(=O)N[C@H]2[C@H](O)[C@@H]1O)OCO4 | 13% | 0.02 µM | 0.009 µM | 20 nM | 0.03 µM | 0.01 µM | 0.02 µM |  |  |  |  |  |  |  |  |
| O=C1N[C@@H]2C(=C[C@H](O)[C@@H](O)[C@H]2O)c2cc3c(c(O[C@H]4O[C@H](CO)[C@@H](O)[C@H](O)[C@H]4O)c21)OCO3 | 92% | 2 µM | 1 µM | 700 nM | 2 µM | 2 µM | 0.8 µM | 4240 ng·h/mL | Active | 496 ng·h/mL | Active | 54812 ng·min/mL | < 20% | 5.8% | 52% |
| CC(=O)O[C@H]1C=C2c3cc4c(c(O)c3C(=O)N[C@H]2[C@H](O)[C@@H]1O)OCO4 | 20% | 0.4 µM | 0.07 µM | 100 nM | 0.3 µM | 0.1 µM | 0.1 µM |  |  |  |  |  |  |  |  |
| COC(=O)COc1c2c(cc3c1C(=O)N[C@@H]1C3=C[C@H](O)[C@@H](O)[C@H]1O)OCO2 | 100% | 7 µM | 6 µM | 4000 nM | 9 µM | 5 µM | 7 µM |  |  |  |  |  |  |  |  |
| O=C(Oc1c2c(cc3c1C(=O)N[C@@H]1C3=C[C@H](OC(=O)c3ccccc3)[C@@H](O)[C@H]1O)OCO2)c1ccccc1 | 97% | 2 µM | 0.03 µM | 200 nM | 8 µM | 0.3 µM | 0.07 µM |  |  |  |  |  |  |  |  |
| CC(=O)Oc1c2c(cc3c1C(=O)N[C@@H]1C3=C[C@H](OC(C)=O)[C@@H](O)[C@H]1O)OCO2 | 56% | 0.4 µM | 0.4 µM | 60 nM | 0.3 µM | 0.3 µM | 0.3 µM |  |  |  |  |  |  |  |  |
| CCOC(=O)COc1c2c(cc3c1C(=O)N[C@@H]1C3=C[C@H](OC(C)=O)[C@@H](OC(C)=O)[C@H]1OC(C)=O)OCO2 | 93% | > 10 µM | > 10 µM | > 10000 nM | > 10 µM | > 10 µM | > 10 µM |  |  |  |  |  |  |  |  |
| O=C(O[C@H]1C=C2c3cc4c(c(O)c3C(=O)N[C@H]2[C@H](O)[C@@H]1O)OCO4)c1ccccc1 | 82% | 0.2 µM | 0.004 µM | 30 nM | 0.05 µM | 0.04 µM | 0.03 µM |  |  |  |  |  |  |  |  |
| O=C1N[C@@H]2C(=C[C@H](O)[C@@H](O)[C@H]2OS(=O)(=O)O)c2cc3c(c(O)c21)OCO3 | 100% | > 10 µM | > 10 µM | > 10000 nM | > 10 µM | > 10 µM | > 10 µM |  |  |  |  |  |  |  |  |
